The nature of data set [1]: Compound was tested for toxicity induced in murine macrophage. The following applies: Mus musculus. In outline:
(§1)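 Resident mouse peritoneal cells recovered by PBS–heparin (10 U/mL) lavage, adhered 2 h at 37 °C in RPMI 1640 + 5% FCS. Macrophages plated at 1 × 10⁴/well with graded drug concentrations for 24 h (triplicate wells). C13* cells (2 × 10³/well) then added, cocultured 24 h, MTT read-out. Specific cytotoxicity = [OD(macrophages+C13*) − OD(macrophages)]/OD(C13*). IC50 with 95% limits by Litchfield–Wilcoxon.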

Data set [2] can be described thus: Compound was tested for toxicity induced in human monocyte; b indicates Not detected. The method, boiled down: (§2)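 Adherent human peripheral blood mononuclear cells (Ficoll-isolated, 2 h adhesion at 37 °C, nonadherent cells washed off) exposed 24 h to 25, 50, 100 μM test agent, triplicate wells per dose. Medium then replaced with C13* ovarian carcinoma cells (2 × 10³/well), cocultured 24 h, lysis read by MTT. IC50 with 95% confidence limits by Litchfield–Wilcoxon; three experiments in triplicate.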

The test system of data set [3] is C13. The data set can be described thus: In vitro cytotoxicity against C13 tumor cell line. The format is functional, cell-based. The following applies: Homo sapiens. In outline:
(§3)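 Cisplatin-resistant C13* human ovarian adenocarcinoma cells, kept in RPMI 1640 with 10% heat-inactivated FCS and 2 mM L-glutamine, seeded and treated 24 h later with graded concentrations for 24 h. Viability by MTT (4 h, 37 °C; DMSO solubilization; 570 nm, reference 630 nm). IC50 with 95% confidence limits by Litchfield–Wilcoxon; three experiments in triplicate.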

The species named for data set [4] is Mus musculus. The data set can be described thus: Potency ratio as the ratio of IC50 of DMXXA against murine macrophages to that of the IC50 against murine macrophages. The data set is classed as ADME.
Data set [5] in a line: Potency ratio against macrophages. The data set is classed as ADME.
The test system of data set [6] is C13. The data set can be described thus: In vitro cytotoxicity against C13 tumor cell line; Not detected. The format is functional, cell-based, Homo sapiens. In outline:
as §3

For data set [7], the species on record is Homo sapiens. The data set can be described thus: Potency ratio as the ratio of IC50 of DMXXA against human monocytes to that of the IC50 against human monocytes. The data set is classed as ADME.
A short description of data set [8]: Compound was tested for toxicity induced in human monocyte. In outline: as §2
Data set [9] is described as follows: Compound was tested for toxicity induced in murine macrophage; b indicates Not detected. Particulars: mouse. In outline: as §1

By IC50 is commonly meant the concentration that inhibits the measured activity by half.

Take `C#CCOc1ccc2c(=O)c3cccc(CC(=O)OC)c3oc2c1C`: the values for the IC50 in data set [1], in data set [2] and in data set [3] were 372 µM, “Not detected” and 410 µM, respectively. For the same compound, the Potency ratio in data set [4] is 0.6.

Take `COC(=O)Cc1cccc2c(=O)c3ccc4c(c3oc12)CC(C)O4` (stereo not drawn): the Potency ratio in data set [5] is listed as 1.2; in data set [7], 2; in [4] it was 2.5. The half-inhibitory concentration (IC50) was 82.8 µM in [1], “Not detected” in data set [6] and 67.3 µM in data set [8].

For `C=C(C)COc1ccc2c(=O)c3cccc(CC(=O)OC)c3oc2c1C`, the values for the IC50 in [3] and in [8] were 488 µM and 84.6 µM, respectively. Moreover, the Potency ratio result in data set [9] is recorded as “Not detected”.

In the case of `C=C(C)COc1ccc2c(=O)c3cccc(CC(=O)O)c3oc2c1C`, the Potency ratio in data set [5] is given as 0.9; in [7], 1.6; in [4], 2.7. In addition, the 50% inhibitory concentration (IC50) in [1] came to 77.3 µM; in data set [3], 443 µM; in data set [8], 86.2 µM.

`COC(=O)Cc1cccc2c(=O)c3ccc(OCC=C(C)C)c(C)c3oc12`: the results for the Potency ratio in data set [5], in data set [7] and in data set [4] were 3, 1.8 and 1, respectively. Besides, the IC50 amounted to 224 µM in [1], 702 µM in data set [3] and 73.6 µM in [8].

In the case of `COC(=O)Cc1cccc2c(=O)c3ccc4c(c3oc12)CC(C)(C)O4`, the figures for the Potency ratio in data set [5], in data set [7] and in data set [4] were 2.7, 1.8 and 1, respectively. Further, the half-maximal inhibitory concentration (IC50) in data set [1] came out at 201 µM; in data set [3], 549 µM; in data set [8] it was 73.7 µM.

For `CC(C)=CCOc1ccc2c(=O)c3cccc(CC(=O)O)c3oc2c1`, the values for the Potency ratio in [5], in data set [7] and in [4] were 4.1, 2.1 and 0.8, respectively. The 50% inhibitory concentration (IC50) is 264 µM in data set [1], 626 µM in [3] and 64.2 µM in data set [8].

For `C=CCOc1ccc2c(=O)c3cccc(CC(=O)O)c3oc2c1`, the IC50 was 218 µM in [1], “Not detected” in [2] and 510 µM in data set [3]. In [4], the Potency ratio stood at 1.

Take `CC1(C)C=Cc2c(ccc3c(=O)c4cccc(CC(=O)O)c4oc23)O1`: the Potency ratio is 0.2 in data set [5], 0.5 in [7] and 4.7 in data set [4]. Besides, the 50% inhibitory concentration (IC50) in data set [1] is 45.1 µM; in data set [3], 726 µM; in [8], 259 µM.

Turning to `Cc1ccc2c(=O)c3cccc(CC(=O)O)c3oc2c1C` [VADIMEZAN], the results for the 50% inhibitory concentration (IC50) in [1], in [3] and in data set [8] were 211 µM, 615 µM and 135 µM, respectively.

With `Cc1cc2c(ccc3c(=O)c4cccc(CC(=O)O)c4oc32)o1`, the results for the IC50 in data set [1], in [2] and in data set [6] were 42 µM, “Not detected” and “Not detected”, respectively. For the same compound, in data set [4], the Potency ratio is 5.

As to `C=CCOc1ccc2c(=O)c3cccc(CC(=O)OC)c3oc2c1`, the values for the Potency ratio in [5], in data set [7] and in [4] were 0.5, 0.8 and 3.4, respectively. Besides, the figures for the half-maximal inhibitory concentration (IC50) in data set [1], in data set [3] and in data set [8] were 61.6 µM, 509 µM and 114 µM, respectively.

Turning to `CC1(C)CCc2c(ccc3c(=O)c4cccc(CC(=O)O)c4oc23)O1`, the Potency ratio is on record as 0.7 in data set [5], 1.2 in data set [7] and 2.9 in data set [4]. The IC50 in data set [1] was 71.5 µM; in [6], “Not detected”; in data set [8], 108 µM.

As to `COC(=O)Cc1cccc2c(=O)c3ccc4c(c3oc12)C=CC(C)(C)O4`, the values for the Potency ratio in data set [5], in data set [7] and in data set [4] were 0.6, 2.5 and 6.9, respectively. Further, the IC50 in [1] was 30.5 µM; in [6], “Not detected”; in data set [8], 53.5 µM.

For the compound `CC1(C)Cc2c(ccc3c(=O)c4cccc(CC(=O)O)c4oc23)O1`, the Potency ratio in data set [5] came out at 1.3; in data set [7], 0.8; in data set [4] it was 0.9. The half-maximal inhibitory concentration (IC50) in data set [1] turned out to be 220 µM; in data set [3], 604 µM; in data set [8] it was 172 µM.

For the compound `CC1Cc2c(ccc3c(=O)c4cccc(CC(=O)O)c4oc23)O1` (stereo not drawn), the Potency ratio in [5] is reported as 0.9; in [7] it was 0.7; in [4] it was 1.3. The values for the IC50 in data set [1], in [3] and in [8] were 157 µM, 711 µM and 178 µM, respectively.

With `COC(=O)Cc1cccc2c(=O)c3ccc4oc(C)cc4c3oc12`, the IC50 in data set [1] was 80.9 µM; in data set [2], “Not detected”; in data set [6] it was “Not detected”. Further, the Potency ratio in [4] is reported as 2.6.

Values taken from ChEMBL document CHEMBL1135640, “Synthesis and antitumor activity of new derivatives of xanthen-9-one-4-acetic acid” (J Med Chem, 2002).
